These results are taken from ChEMBL document CHEMBL1121644, “N-(aminophenyl)oxamic acids and esters as potent, orally active antiallergy agents” (1981).

Active and inactive are the calls of the source. The calls are words filed in the database; no cut-off is given here. Bounds are passed on as bounds.

Test [1] concerns Rattus norvegicus. In words: Antiallergic property in passive cutaneous anaphylaxis (PCA) test in rats upon intraperitoneal administration. Type of test: functional. To be noted: for ED50: ip. In outline:
(§1)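 Male Sprague-Dawley rats (200 g) were sensitized id on the shaved back with 0.05 mL of a 1:100 dilution of rat anti-ovalbumin IgE serum. After 48 h they were challenged iv with 1.0 mL of 0.8% ovalbumin containing 5 mg Evans blue, and killed 40 min later. Wheal area (mm²) was taken as the longest diameter times its perpendicular. ED50 is the dose halving wheal size versus control, from regression over at least four log-spaced doses with five rats per dose.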

In test [2] the test system is Rattus norvegicus. Briefly: Antiallergic property in passive cutaneous anaphylaxis (PCA) test in rats upon oral administration. The format is functional. In outline: as §1
In test [3] the test system is Rattus norvegicus. In words: Percent inhibition of wheal size in passive cutaneous anaphylaxis (PCA) test at 50 mg/kg upon intraperitoneal administration. The format is functional. To be noted: ip. In outline:
(§2)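 Rats (male Sprague-Dawley, 200 g) were passively sensitized id with 0.05 mL of 1:100 IgE antiserum raised against ovalbumin. After a 48-h latency they were challenged iv with 0.8% ovalbumin (1.0 mL) plus 5 mg Evans blue. Skin was reflected 40 min later and stained wheals measured as longest diameter × perpendicular (mm²). Results are percent inhibition of wheal size versus control.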

The test system of test [4] is Rattus norvegicus. Briefly: Percent inhibition of wheal size in passive cutaneous anaphylaxis (PCA) test at 50 mg/kg upon oral administration. The format is functional. The gist of the method: as §2
Test [5] has as its system Rattus norvegicus. In words: Antiallergic property in passive cutaneous anaphylaxis (PCA) test in rats upon intraperitoneal administration; NA=Not active at 100 mg/kg. The format is functional, organism-based. More on the design: dose 100 mg/kg. The gist of the method:
as §1

For test [6], the system named is Rattus norvegicus. In words: Antiallergic property in passive cutaneous anaphylaxis (PCA) test in rats upon oral administration; NA=Not active at 100 mg/kg. The format is functional, organism-based. More on the design: dose 100 mg/kg. The gist of the method:
as §1

In test [7] the test system is Rattus norvegicus. Briefly: Percent inhibition using passive cutaneous anaphylaxis (PCA assay) in rat at 1 mg/kg upon oral administration. The format is functional. In outline:
as §2

Test [8] deals with Rattus norvegicus. Briefly: Percent inhibition of wheal size in passive cutaneous anaphylaxis (PCA) test at 50 mg/kg (administered orally). The format is functional. To be noted: po. The gist of the method: as §2

With `CCOC(=O)C(=O)Nc1cccc(F)c1C#N`, the ED50 worked out at 1.2 mg/kg in test [1] and 59 mg/kg in test [2]. In test [3], `CCOC(=O)C(=O)Nc1ccc([N+](=O)[O-])cc1C#N` returned an inhibition in vivo at 50 mg/kg of 33%. `CCOC(=O)C(=O)Nc1cccc(C(C)C)c1C#N`: in test [4], the inhibition in vivo at 50 mg/kg turned out to be 18%. Moreover, in test [5], the ED50 entry was “inactive”. With `CCOC(=O)C(=O)Nc1ccc(N)cc1C#N`, the ED50 in test [1] came to 1 mg/kg; in test [2], 8.8 mg/kg. In the same order, the values of `CCOC(=O)C(=O)Nc1cccc(N(C)C)c1C#N` are 0.2 mg/kg and 4.2 mg/kg.

On to `CCOC(=O)C(=O)Nc1cccc(N2CCOCC2)c1C#N`, for which the values for the ED50 in test [1] and in test [2] were 1.2 mg/kg and 6.3 mg/kg, respectively. For the compound `O=C([O-])c1cc(=O)c2c(OCC(O)COc3cccc4oc(C(=O)[O-])cc(=O)c34)cccc2o1.[Na+].[Na+]` [CROMOLYN SODIUM], the ED50 in test [1] was determined as 8 mg/kg. In addition, the ED50 result in test [6] is “inactive”. On to `CCOC(=O)C(=O)Nc1cccc(Br)c1C#N`, for which the ED50 result in test [5] is “inactive”. For the compound `CCOC(=O)C(=O)Nc1cc(N(C)C)ccc1C#N`, the ED50 in test [1] is 1.9 mg/kg; in test [2] it was greater than 100 mg/kg. For the compound `CCCNc1cccc(NC(=O)C(=O)OCC)c1C#N`, the ED50 in test [1] was determined as 0.5 mg/kg; in test [2], 0.7 mg/kg. As to `CCN(CC)c1cccc(NC(=O)C(=O)O)c1C#N`, in test [7], the inhibition in vivo at 1 mg/kg was determined as 99.2%. As for `CCOC(=O)C(=O)Nc1cccc(OC)c1C#N`, the figures for the ED50 in test [1] and in test [2] were 5.3 mg/kg and 55.5 mg/kg, respectively. In the same order, the values of `CCOC(=O)C(=O)Nc1cccc(OC(C)C)c1C#N` are 2 mg/kg and 1 mg/kg. `CCOC(=O)C(=O)Nc1cccc(Cl)c1C#N`: the inhibition in vivo at 50 mg/kg in test [3] amounted to 56%. `N#Cc1c(N)cccc1NC(=O)C(=O)O`: the inhibition in vivo at 1 mg/kg in test [7] was found to be 21.2%.

With `CCOC(=O)C(=O)Nc1ccccc1C#N`, the ED50 in test [1] was 0.4 mg/kg; in test [2] it was 2.9 mg/kg.

As for `CN(C)c1cccc(NC(=O)C(=O)O)c1C#N`, the inhibition in vivo at 1 mg/kg in test [7] came to 54.7%. Take `CCOC(=O)C(=O)Nc1cccc(N)c1C#N`: the ED50 in test [1] worked out at 0.05 mg/kg; in test [2], 0.07 mg/kg. As for `CCCCNc1cccc(NC(=O)C(=O)OCC)c1C#N`, the ED50 in test [1] and in test [2] was 0.3 mg/kg in each case. For the compound `CCNc1cccc(NC(=O)C(=O)OCC)c1C#N`, the ED50 in test [1] and in test [2] was 0.03 mg/kg each time. In test [7], `COC(=O)c1cccc(NC(=O)C(=O)O)c1C#N` registered an inhibition in vivo at 1 mg/kg of 24.5%. As for `CCOC(=O)C(=O)Nc1cccc(N2CCCC2)c1C#N`, the inhibition in vivo at 50 mg/kg in test [4] and in test [3] was 83% throughout.

Regarding `CCOC(=O)C(=O)Nc1cccc(NC(C)=O)c1C#N`, the inhibition in vivo at 50 mg/kg in test [8] and in test [3] was 91% in each case. With `Cc1cccc(NC(=O)C(=O)O)c1C#N`, in test [7], 1 mg/kg produced 32.3% inhibition in vivo.

Consider `N#Cc1c(NC(=O)C(=O)O)cccc1N1CCOCC1`, for which 1 mg/kg produced 14.1% inhibition in vivo in test [7]. Take `CCOC(=O)C(=O)Nc1cccc(N(C)C(C)C)c1C#N`: the results for the ED50 in test [1] and in test [2] were 0.3 mg/kg and 1.2 mg/kg, respectively.

On to `CCOC(=O)C(=O)Nc1cccc(N(CC)CC)c1C#N`, for which the ED50 in test [1] amounted to 0.7 mg/kg; in test [2], 0.9 mg/kg. In the case of `CCOC(=O)C(=O)Nc1c(C#N)cccc1N(C)C`, in test [5], the ED50 entry is “inactive”. `CC(C)Oc1cccc(NC(=O)C(=O)O)c1C#N`: in test [7], the inhibition in vivo at 1 mg/kg amounted to 75.1%. As to `CCOC(=O)C(=O)Nc1cccc(S(C)(=O)=O)c1C#N`, in test [5], the ED50 result is “inactive”. The compound `CCN(C)c1cccc(NC(=O)C(=O)O)c1C#N` came in with an inhibition in vivo at 1 mg/kg in test [7] of 56.3%. `CCOC(=O)C(=O)Nc1cccc(C(=O)OC)c1C#N`: the ED50 in test [1] is 1.2 mg/kg; in test [2], 0.8 mg/kg. As to `CCOC(=O)C(=O)Nc1cccc(N(C)CC)c1C#N`, the ED50 in test [1] amounted to 0.3 mg/kg; in test [2], 0.5 mg/kg. As for `CCOC(=O)C(=O)Nc1cccc([N+](=O)[O-])c1C#N`, the values for the ED50 in test [1] and in test [2] were 0.4 mg/kg and 82 mg/kg, respectively.

`CCCNc1cccc(NC(=O)C(=O)[O-])c1C#N.[Na+]`: the % inhibition at 1 mg/kg in test [7] amounted to 83.1%. In the case of `CCOC(=O)C(=O)Nc1cccc(NC)c1C#N`, the ED50 was 0.2 mg/kg in test [1] and 0.1 mg/kg in test [2]. Turning to `CNc1cccc(NC(=O)C(=O)[O-])c1C#N.[Na+]`, in test [2], the ED50 came to 0.07 mg/kg. The same compound had an inhibition in vivo at 1 mg/kg in test [7] of 96%. Take `CCOC(=O)C(=O)Nc1cccc(C)c1C#N`: the ED50 was 5.3 mg/kg in test [1] and 4.6 mg/kg in test [2].

Compound `CCNc1cccc(NC(=O)C(=O)O)c1C#N` yielded an inhibition in vivo at 1 mg/kg in test [7] of 58.9%. `CCOC(=O)C(=O)Nc1ccc(C(F)(F)F)c(N2CCOCC2)c1C#N`: the ED50 in test [1] was 0.1 mg/kg; in test [2], greater than 100 mg/kg.

`CCOC(=O)C(=O)Nc1cccc(N2CCCCC2)c1C#N` returned an ED50 in test [1] of 2.2 mg/kg. In addition, in test [6], the ED50 result was “inactive”.

`CCCCCOc1cccc(NC(=O)C(=O)OCC)c1C#N` came in with an Inhibition in test [1] of 25%. For the compound `CCOC(=O)C(=O)Nc1ccc(N(C)C)cc1C#N`, the ED50 is 1 mg/kg in test [1] and 2.4 mg/kg in test [2]. Turning to `CCOC(=O)C(=O)Nc1cccc(N2CCN(C)CC2)c1C#N.Cl`, the ED50 in test [1] was 0.04 mg/kg; in test [2], 10.3 mg/kg.

Turning to `CCCCNc1cccc(NC(=O)C(=O)[O-])c1C#N.[Na+]`, the % inhibition at 1 mg/kg in test [7] is 93.5%.
